Reference: publication PMC3566393 (Biological Trace Element Research, 2012)
Where two headings read alike, the source gives them in different places. One block for each molecule: values may come before it.

Tests used:
rat TRPV1 = rat TRPV1 (Rattus norvegicus, UniProt O35433); experiment: Vanilloid-induced 45Ca2+ uptake in TRPV1/HaCaT cells; assay type: cell-based; conditions: for Effect on CAPS-induced 45Ca2+ uptake (in words): 2 μM CAPS, up to highest concentration 4 mM
[1] = 1:1 complexes; cited from earlier work
[2] = cited from earlier work
TRPV1 [3] = biological target: T1, TRPV1 (Rattus norvegicus, UniProt O35433); experiment: Cobalt histochemistry on 3T3 cell line expressing TRPV1 ectopically; assay type: cell-based; conditions: 10 min, ± S.D.
T1 sequence (O35433 whole entry): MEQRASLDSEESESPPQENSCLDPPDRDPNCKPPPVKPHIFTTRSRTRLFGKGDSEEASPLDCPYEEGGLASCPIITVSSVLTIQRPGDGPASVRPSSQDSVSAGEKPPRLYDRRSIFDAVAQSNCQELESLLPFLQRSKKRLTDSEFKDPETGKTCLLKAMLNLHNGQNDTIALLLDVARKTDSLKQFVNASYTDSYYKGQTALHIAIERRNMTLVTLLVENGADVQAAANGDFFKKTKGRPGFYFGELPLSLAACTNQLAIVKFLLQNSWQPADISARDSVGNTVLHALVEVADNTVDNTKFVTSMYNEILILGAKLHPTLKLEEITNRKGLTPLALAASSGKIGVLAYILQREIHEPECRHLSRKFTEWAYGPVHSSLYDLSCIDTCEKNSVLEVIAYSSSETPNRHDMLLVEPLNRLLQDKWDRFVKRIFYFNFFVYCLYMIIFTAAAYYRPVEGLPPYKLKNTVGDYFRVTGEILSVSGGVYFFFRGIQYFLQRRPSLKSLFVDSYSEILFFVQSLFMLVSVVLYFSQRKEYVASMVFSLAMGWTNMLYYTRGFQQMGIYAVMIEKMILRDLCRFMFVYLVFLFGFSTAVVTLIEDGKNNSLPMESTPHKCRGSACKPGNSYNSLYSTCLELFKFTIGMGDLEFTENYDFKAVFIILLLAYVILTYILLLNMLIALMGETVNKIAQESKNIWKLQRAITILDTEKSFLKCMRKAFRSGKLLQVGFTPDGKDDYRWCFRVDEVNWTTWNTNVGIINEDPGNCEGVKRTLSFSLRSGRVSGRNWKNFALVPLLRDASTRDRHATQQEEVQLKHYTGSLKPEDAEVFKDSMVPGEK

TRPV1 [4] = biological target: T1, TRPV1; experiment: Cobalt histochemistry on HaCaT cell line expressing TRPV1 ectopically; assay type: cell-based; conditions: 20 μM CAPS + 5 mM Co2+; CapZ 300 nM-100 μM, RuRed 500 nM-100 μM
CD1 mice = experiment: Eye wipe test; assay type: in vivo; conditions: 100 μM CAPS dropped into the eye with 1 mM CoCl2 or 5 μM CapZ, n = 8
Method in brief: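 Defensive eye-wiping movements were then counted. Data were means ± SD from eight independent experiments. Inhibition was tested by paired t test (P < 0.05).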

wild-type TRPV1 = wild-type TRPV1 (Rattus norvegicus, UniProt O35433); experiment: CAPS-evoked 45Ca2+ influx in cells transiently transfected with wild-type TRPV1; assay type: cell-based; conditions: read-out: IC50, 45Ca2+ influx, 4 μM CAPS
Sequence of wild-type TRPV1 (O35433 whole entry): as above

rat TRPV1 D646N mutant = rat TRPV1 D646N mutant (Rattus norvegicus, UniProt O35433, D646N); experiment: CAPS-evoked 45Ca2+ influx in cells expressing the TRPV1 D646N point mutant; assay type: cell-based; conditions: read-out: IC50, 45Ca2+ influx, 4 μM CAPS
Sequence of rat TRPV1 D646N mutant (O35433 whole entry D646N): as the sequence (O35433 whole entry) above, with D646N counted along it

rat TRPV1 E651W mutant = rat TRPV1 E651W mutant (Rattus norvegicus, UniProt O35433, E651W); experiment: CAPS-evoked 45Ca2+ influx in cells expressing the TRPV1 E651W point mutant; assay type: cell-based; conditions: read-out: IC50, 45Ca2+ influx, 4 μM CAPS
Sequence of rat TRPV1 E651W mutant (O35433 whole entry E651W): as the sequence (O35433 whole entry) above, with E651W counted along it

rat TRPV1 N628W mutant = rat TRPV1 N628W mutant (Rattus norvegicus, UniProt O35433, N628W); experiment: CAPS-evoked 45Ca2+ influx in cells expressing the TRPV1 N628W point mutant; assay type: cell-based; conditions: read-out: IC50, 45Ca2+ influx, 4 μM CAPS
Sequence of rat TRPV1 N628W mutant (O35433 whole entry N628W): as the sequence (O35433 whole entry) above, with N628W counted along it

rat TRPV1 Y627W mutant = rat TRPV1 Y627W mutant (Rattus norvegicus, UniProt O35433, Y627W); experiment: CAPS-evoked 45Ca2+ influx in cells expressing the TRPV1 Y627W point mutant; assay type: cell-based; conditions: read-out: IC50, 45Ca2+ influx, 4 μM CAPS
Sequence of rat TRPV1 Y627W mutant (O35433 whole entry Y627W): as the sequence (O35433 whole entry) above, with Y627W counted along it

[5] = test system: TRPV1+ dorsal root ganglion neurons; experiment: Cobalt histochemistry in primary DRG sensory neuron cultures; assay type: cell-based, rat; conditions: 20 μM CAPS, Co2+-uptake medium
3T3 cell line = experiment: Cobalt histochemistry on 3T3 cell line without TRPV1; assay type: cell-based; conditions: 20 μM CAPS + 5 mM Co2+
TRPV1/3T3 cells = TRPV1/3T3 cells (Rattus norvegicus, UniProt O35433); experiment: CAPS-induced TRPV1-mediated 45Ca2+ accumulation with VGCC blocker; assay type: cell-based; conditions: data not shown
Sequence of TRPV1/3T3 cells (O35433 whole entry): as the sequence (O35433 whole entry) above

Sequence of rat TRPV1 (O35433 whole entry): as above

SMILES: [Mg+2] [Mg^2+]
Effect on CAPS-induced 45Ca2+ uptake (in words) (rat TRPV1; TRPV1/HaCaT cells): little or no effect
Stability constant of the complex formed between M2+ and tryptophan [1]: 2.84 ± 0.08
Ionic radius [2]: 72 picometres

SMILES: [Cu+2] [Cu^2+]
Stability constant of the complex formed between M2+ and tryptophan [1]: 8.05 ± 0.05
Ionic radius [2]: 73 picometres

SMILES: [Ni+2] [Ni^2+]
Stability constant of the complex formed between M2+ and tryptophan [1]: 5.31 ± 0.06
Ionic radius [2]: 69 picometres

SMILES: [Ca+2] [Ca^2+]
Stability constant of the complex formed between M2+ and tryptophan [1]: 2.55 ± 0.08
Ionic radius [2]: 100 picometres

SMILES: N.N.N.N.N.N.N.N.N.N.N.N.N.N.[Cl-].[Cl-].[Cl-].[Cl-].[Cl-].[Cl-].[O-2].[O-2].[Ru+3].[Ru+3].[Ru+4] [RuRed, Ruthenium Red, reference compound]
IC50 (wild-type TRPV1): 0.87 µM
IC50 (rat TRPV1 D646N mutant): 12.8 µM
IC50 (rat TRPV1 E651W mutant): 0.94 µM
IC50 (rat TRPV1 N628W mutant): 1.33 µM
IC50 (rat TRPV1 Y627W mutant): 0.26 µM
Effect on CAPS-induced cellular Co2+ accumulation (TRPV1 [4]): blocked

Now from value to molecule, other results behind:

IC50 (rat TRPV1): 20 µM
SMILES: CN(C)CCC=C1c2ccccc2CCc2ccccc21 [AMI, Amitriptyline, reference compound]

Mean gray value (intracellular CoS) (TRPV1 [3]; CAPS + Co2+ + CapZ (5 μM CapZ), n = 100): 76.92 ± 22.21
SMILES: Oc1cc2c(cc1O)CN(C(=S)NCCc1ccc(Cl)cc1)CCC2 [CapZ, capsazepine, reference compound]
Effect on CAPS-induced cellular Co2+ accumulation (TRPV1 [4]): inhibited the cellular entry of Co^2+ in a dose-dependent manner
Effect on vanilloid-evoked eye wiping movements (CD1 mice): Inhibition

Effect on CAPS-induced 45Ca2+ uptake (in words) (rat TRPV1; TRPV1/HaCaT cells): little or no effect
SMILES: [Mn+2] [Mn^2+]
Stability constant of the complex formed between M2+ and tryptophan [1]: 3.34 ± 0.05
Ionic radius [2]: 67 picometres

IC50 (rat TRPV1; read-out: IC50 of Co2+, in the presence of 0 μM cold Ca2+): 7.94 µM
IC50 (rat TRPV1; read-out: IC50 of Co2+, in the presence of 0.0625 μM CAPS): 94.8 µM
IC50 (rat TRPV1; read-out: IC50 of Co2+, in the presence of 0.125 μM CAPS): 58 µM
IC50 (rat TRPV1; read-out: IC50 of Co2+, in the presence of 0.25 μM CAPS): 73.2 µM
IC50 (rat TRPV1; read-out: IC50 of Co2+, in the presence of 0.5 μM CAPS): 32.6 µM
IC50 (rat TRPV1; read-out: IC50 of Co2+, in the presence of 1 μM CAPS): 19.2 µM
IC50 (rat TRPV1; read-out: IC50 of Co2+, in the presence of 2 μM CAPS): 22.6 µM
IC50 (rat TRPV1; read-out: IC50 of Co2+, in the presence of 4 μM CAPS): 15.6 µM
IC50 (rat TRPV1; read-out: IC50 of Co2+, in the presence of 15.625 μM cold Ca2+): 51.2 µM
IC50 (rat TRPV1; read-out: IC50 of Co2+, in the presence of 31.25 μM cold Ca2+): 72.7 µM
IC50 (rat TRPV1; read-out: IC50 of Co2+, in the presence of 62.5 μM cold Ca2+): 79.1 µM
IC50 (rat TRPV1; read-out: IC50 of Co2+, in the presence of 125 μM cold Ca2+): 189 µM
IC50 (wild-type TRPV1): 18.3 µM
IC50 (rat TRPV1 D646N mutant): 25.7 µM
IC50 (rat TRPV1 E651W mutant): 15.3 µM
IC50 (rat TRPV1 N628W mutant): 16.4 µM
IC50 (rat TRPV1 Y627W mutant): 18.6 µM
Mean gray value (intracellular CoS) (TRPV1 [3]; CAPS + Co2+ (20 μM CAPS + 5 mM Co2+), n = 111): 124.4 ± 21.51
SMILES: [Co+2] [Co^2+]
CAPS-induced Co2+ accumulation in sensory neurons [5]: enters into the cytosol of specific PNS sensory neurons
Co2+ staining in the absence of TRPV1 (3T3 cell line): No substantial staining
Effect on vanilloid-evoked eye wiping movements (CD1 mice): decreased the frequency of vanilloid-evoked defending movements
Stability constant of the complex formed between M2+ and tryptophan [1]: 4.34 ± 0.07
Ionic radius [2]: 65 picometres

Effect on CAPS-induced 45Ca2+ uptake (in words) (rat TRPV1; TRPV1/HaCaT cells): only partial inhibitor
Decrease of the maximal ion influx achieved (rat TRPV1; TRPV1/HaCaT cells, CAPS-induced 45Ca2+ uptake): 30%
SMILES: [Zn+2] [Zn^2+]
Stability constant of the complex formed between M2+ and tryptophan [1]: 5.00 ± 0.08
Ionic radius [2]: 74 picometres

Effect on CAPS-induced TRPV1-mediated 45Ca2+ accumulation (TRPV1/3T3 cells): did not decrease
SMILES: COC(=O)C1=C(C)NC(C)=C(C(=O)OCC(C)C)C1c1ccccc1[N+](=O)[O-] (stereo not shown) [nisoldipine]

Concentration causing full activation (EC100) of TRPV1 (rat TRPV1; pH 7.5, 45Ca2+ uptake assay): Approximately 1 μM
SMILES: COc1cc(CNC(=O)CCCC/C=C/C(C)C)ccc1O [CAPS, capsaicin, reference compound]

Effect on CAPS-induced 45Ca2+ uptake (in words) (rat TRPV1; TRPV1/HaCaT cells): little or no effect
SMILES: [La+3] [La^3+]
